In data set [1] the test system is CCRF-CEM. Description: Cytostatic activity against human CEM/0 after 72 hrs by cell counting. The class given is functional. An outline of the steps: (§1)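 Suspension leukaemia cells in RPMI-1640 with 10% FBS, 2 mM L-glutamine, 0.075% NaHCO3. Seeded at 5–7.5 × 10^4 cells/well with compound and grown at 37 °C for 48 h (L1210) or 72 h (CEM). Cells counted by Coulter counter. IC50 is the concentration that reduces viable cell number by 50%.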

In a further data set the test system is MIA PaCa-2. Description: Antiproliferative activity against human MIAPaCa2 cells after 72 hrs by MTT assay. It counts as functional, cell-based. The conditions noted are these: MIA PaCa-2, 72 h. An outline of the steps: (§2)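 Monolayer lines grown in DMEM with 10% FBS, 2 mM L-glutamine, penicillin/streptomycin, 37 °C, 5% CO2. Seeded at 3000–6000 cells/well by doubling time, then compound added as five 10-fold dilutions (1 × 10^-8 to 1 × 10^-4 M), DMSO ≤0.1%, for 72 h. MTT read-out converted to percentage growth versus untreated wells. IC50 from linear regression. Quadruplicate points, three experiments.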

In the next data set the test system is HepG2. The data set is described as follows: Antiproliferative activity against human HepG2 cells after 72 hrs by MTT assay. It counts as functional, cell-based. As to conditions: HepG2, 72 h. An outline of the steps:
as §2
For orientation: Tetrazolium assays rely on reduction of a dye to a coloured formazan, in cell work by metabolically active cells.

The subject of another data set is MCF7. The data set is described as follows: Antiproliferative activity against human MCF7 cells after 72 hrs by MTT assay. It counts as functional, cell-based. As to conditions: MCF7, 72 h. An outline of the steps:
as §2

Another data set concerns SW-620. Description: Antiproliferative activity against human SW620 cells after 72 hrs by MTT assay. It counts as functional, cell-based. The conditions noted are these: SW-620, 72 h. An outline of the steps: as §2
Data set [2] is described as follows: Cytostatic activity against mouse L1210/0 after 48 hrs by cell counting. The class given is functional. The conditions noted are these: L1210/0, 48 h. An outline of the steps: as §1
Data set [3] can be described thus: Cytotoxicity against human HuH5.2 cells after 72 hrs by MTS assay. It counts as cell-based, Huh-5-2. An outline of the steps:
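Replicon-bearing Huh 5.2 cells treated in parallel with the antiviral plates using a four-step 1-to-5 dilution series for 72 h. Medium replaced with 5% MTS in phenol red-free medium for 1.5 h, absorbance read at 498 nm, and converted to percent of untreated controls. CC50 is the concentration that reduces metabolic activity by 50%, taken from the dose-response curve.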

Another data set concerns WI-38. The data set is described as follows: Antiproliferative activity against human WI38 cells after 72 hrs by MTT assay. It counts as cell-based. The conditions noted are these: WI-38, 72 h. An outline of the steps: as §2
A further data set deals with HeLa. The data set is described as follows: Antiproliferative activity against human HeLa cells after 72 hrs by MTT assay. It counts as functional, cell-based. An outline of the steps:
as §2

Another data set concerns Hepatitis C virus. Description: Antiviral activity against HCV genotype 1b infected in HuH 5.2 cells expressing 1389luc-ubi-neo/NS3-3' assessed as inhibition of viral replication after 72 hrs by luciferase reporter gene assay. It counts as functional, organism-based, Hepacivirus hominis. The conditions noted are these: Huh-5-2, 72 h. An outline of the steps:
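Huh 5.2 cells carrying the genotype 1b I389luc-ubi-neo/NS3-3'/5.1 replicon, seeded at 6500 cells/well in medium without Geneticin and left overnight. Four-step 1-to-5 compound dilutions, 72 h at 37 °C. Cells washed and lysed, then luciferase luminescence read and expressed as percent of untreated controls. EC50 and EC90 from the dose-response curve.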
In general terms: A reporter such as luciferase makes a cellular process visible.

Data set [4] relates to CCRF-CEM. The data set is described as follows: Ratio of ribavirin IC50 to compound IC50 for IMPDH in human CEM cells. The class given is cell-based.
Data set [5] relates to L1210. Description: Ratio of ribavirin IC50 to compound IC50 for IMPDH in mouse L1210 cells. It counts as cell-based.
Data set [6] can be described thus: Selectivity index, ratio of CC50 for human HuH5.2 cells to EC50 for HCV genotype 1b.
For data set [7], the system named is CCRF-CEM. Description: (§3) Inhibition of IMPDH in human CEM cells assessed as […] after 20 to 60 mins. It counts as cell-based. An outline of the steps: (§4)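 Intact L1210 or CEM cells given [2,8-3H]hypoxanthine, which the cells convert to labelled IMP. IMPDH activity measured as 3H release, sampled at 20, 40 and 60 min with or without compound at varying concentrations. After centrifugation at 1100×g for 10 min, supernatant radioactivity counted. Free 3H before cell incubation was below 10% of added label.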

Data set [8] can be described thus: as §3. As to conditions: CCRF-CEM. It counts as cell-based. An outline of the steps:
as §4

Data set [9] concerns L1210. The data set is described as follows: (§5) Inhibition of IMPDH in mouse L1210 cells assessed as […] after 20 to 60 mins. The class given is cell-based. An outline of the steps: as §4
Data set [10] in a line: as §5. The class given is cell-based. An outline of the steps:
as §4

Molecules are shown by their SMILES. pIC50: −log10 of the molar value. Values after ≈ are worked out from the molar mass of the structure shown. Some results are limits rather than exact numbers.

We go through 11 compounds from ChEMBL document CHEMBL2034826, “Novel 1,2,4-triazole and imidazole derivatives of L-ascorbic and imino-ascorbic acid: synthesis, anti-HCV and antitumor activity evaluations” (Bioorg Med Chem, 2012).

In general, pIC50 refers to −log10 of the IC50, conventionally taken in molar units. Broadly, the CC50 is the concentration giving 50% cytotoxicity. Lower therefore signals greater toxicity to the cells. What is called EC50 is the midpoint of the concentration-response curve. For `COC(=O)c1ncn(C[C@H](O)[C@H]2OC(=O)C(OCc3ccccc3)=C2OCc2ccccc2)n1`, the pIC50 (in the data set on CCRF-CEM [1]; in the data set with MIA PaCa-2; with HepG2; in the data set with MCF7; in the data set on SW-620; in [2]) was below 4.00 in each case. The negative logarithm of the IC50 (pIC50) in the data set with WI-38 and in the data set with HeLa was below 4.00 in each case. In data set [3], this compound had a half-maximal cytotoxic concentration (CC50) at 72 h above 100 µg/mL. For the same compound, in the data set with Hepatitis C virus, the 50% effective concentration (EC50) came out at 62.1 µg/mL (≈ 133 µM).

By EC90 is commonly meant the concentration needed for an effect of 90%. Turning to `NC(=O)c1ncn(CCC2(O)NC(=O)C(OCc3ccccc3)=C2OCc2ccccc2)n1` (stereo unspecified), the pIC50 is 3.35 with CCRF-CEM [1]; below 4.00 with MIA PaCa-2; 4.18 with HepG2; 4.21 in the data set with MCF7; below 4.00 with SW-620; at most 3.30 in data set [2]. In addition, the negative-log IC50 (pIC50) with WI-38 and in the data set on HeLa was below 4.00 each time. Also, the CC50 at 72 h in data set [3] is above 100 µg/mL. In the data set on Hepatitis C virus, the half-maximal effective concentration (EC50) was above 100 µg/mL. Besides, in the data set with Hepatitis C virus, the EC90 is above 100 µg/mL.

Turning to `COC(=O)c1ncn(CCC2(O)NC(=O)C(OCc3ccccc3)=C2OCc2ccccc2)c1C(=O)OC` (stereo unspecified), the pIC50 with CCRF-CEM [1] is 4.46; in the data set on MIA PaCa-2, 4.33; with HepG2 it was below 4.00; in the data set on MCF7, below 4.00; in the data set with SW-620, below 4.00; in [2], 4.34. In addition, the pIC50 was 4.28 with WI-38 and 4.09 with HeLa. Moreover, the 50% cytotoxic concentration (CC50) at 72 h in [3] was above 100 µg/mL. Moreover, in the data set on Hepatitis C virus, the 50% effective concentration (EC50) came to 36.6 µg/mL (≈ 70.2 µM). Moreover, the concentration for an effect of 90% (EC90) in the data set on Hepatitis C virus amounted to 81.3 µg/mL (≈ 156 µM).

Take `NC(=O)c1ncn(CCC2(O)NC(=O)C(OCc3ccccc3)=C2OCc2ccccc2)c1C(N)=O` (stereo unspecified): the negative-log IC50 (pIC50) in the data set with CCRF-CEM [1] was 3.81; with MIA PaCa-2, below 4.00; in the data set with HepG2, below 4.00; in the data set on MCF7, below 4.00; in the data set with SW-620 it was below 4.00; in data set [2], 3.70. For the same compound, the negative logarithm of the IC50 (pIC50) is 4.01 with WI-38 and below 4.00 in the data set on HeLa. Also, the Ratio IC50 in the data set with CCRF-CEM [4] and with L1210 [5] was 50 each time. In [3], this compound returned a CC50 at 72 h above 100 µg/mL. Further, in the data set on Hepatitis C virus, the concentration giving a half-maximal response (EC50) is above 100 µg/mL. Moreover, the 90% effect concentration (EC90) with Hepatitis C virus is above 100 µg/mL.

In the case of `COC(=O)c1ncn(CC=C2OC(=O)C(OCc3ccccc3)=C2OCc2ccccc2)n1` (mixture of isomers), the negative-log IC50 (pIC50) in the data set with CCRF-CEM [1] is 4.36; in the data set with MIA PaCa-2 it was 4.10; in the data set on HepG2, 4.15; with MCF7, 4.27; in the data set on SW-620, below 4.00; in data set [2] it was 3.99. Besides, the negative-log IC50 (pIC50) in the data set on WI-38 is below 4.00; in the data set with HeLa, 4.01. The Ratio IC50 with CCRF-CEM [4] and in the data set on L1210 [5] was 50 throughout. This compound also returned a 50% cytotoxic concentration (CC50) at 72 h in data set [3] above 100 µg/mL. Besides, the concentration for a half-maximal effect (EC50) with Hepatitis C virus is 78.5 µg/mL. In the data set with Hepatitis C virus, the EC90 was above 100 µg/mL.

With `COC(=O)c1ncn(CC=C2OC(=O)C(O)=C2O)n1` (mixture of isomers), the pIC50 with CCRF-CEM [1] is below 3.30; in the data set with MIA PaCa-2, below 4.00; in the data set on HepG2 it was below 4.00; with MCF7 it was below 4.00; in the data set on SW-620, below 4.00; in [2], 3.43. The negative logarithm of the IC50 (pIC50) in the data set on WI-38 and with HeLa was below 4.00 in each case. Moreover, in data set [3], the CC50 at 72 h is above 100 µg/mL. For the same compound, the EC50 in the data set with Hepatitis C virus stood at 61.3 µg/mL.

`COC(=O)c1ncn(CC=C2OC(=O)C(OCc3ccccc3)=C2OCc2ccccc2)c1C(=O)OC` (mixture of isomers): the negative logarithm of the IC50 (pIC50) in the data set with CCRF-CEM [1] was 5.00; in the data set with MIA PaCa-2 it was 4.48; in the data set on HepG2 it was 4.26; with MCF7, 4.28; with SW-620, 4.31; in [2], 4.49. Besides, the pIC50 was below 4.00 in the data set with WI-38 and 4.47 in the data set with HeLa. Besides, the Ratio IC50 in the data set on CCRF-CEM [4] and in the data set on L1210 [5] was 50 each time. Besides, in [6], the “Ratio CC50/EC50” value was found to be 5.3. This compound also returned a CC50 at 72 h in data set [3] of 70.5 µg/mL. Moreover, the EC50 in the data set with Hepatitis C virus is 13.3 µg/mL. Further, in the data set on Hepatitis C virus, the EC90 stood at 22.7 µg/mL.

On to `N#Cc1ncn(C/C=C2\OC(=O)C(OCc3ccccc3)=C2OCc2ccccc2)c1C#N` (mixture of isomers), for which the negative logarithm of the IC50 (pIC50) in the data set on CCRF-CEM [1] is 5.14; with MIA PaCa-2 it was 4.44; in the data set on HepG2, 4.04; with MCF7 it was 4.20; in the data set with SW-620, 4.14; in data set [2] it was 4.68. The negative-log IC50 (pIC50) was 4.14 in the data set with WI-38 and 4.23 in the data set with HeLa. The same compound showed a CC50 at 72 h in data set [3] above 100 µg/mL. Further, the EC50 in the data set with Hepatitis C virus was above 100 µg/mL. In the data set on Hepatitis C virus, the concentration for an effect of 90% (EC90) was above 100 µg/mL.

As for `COc1cccc2c1C(=O)c1c(O)c3c(c(O)c1C2=O)C[C@@](O)(C(=O)CO)C[C@@H]3O[C@H]1C[C@H](N)[C@H](O)[C@H](C)O1` [DOXORUBICIN], the pIC50 with CCRF-CEM [1] was 6.41; in the data set with MIA PaCa-2, 7.52; with HepG2 it was 7.30; with SW-620, 7.40; in data set [2], 5.89; with WI-38, 7.40.

`O=c1[nH]cc(F)c(=O)[nH]1` [FLUOROURACIL]: the negative-log IC50 (pIC50) in the data set on MIA PaCa-2 is 4.93; with HepG2, 4.25; in the data set on MCF7, 4.17; in the data set on SW-620, 5.18; in the data set on WI-38, 4.61; in the data set on HeLa, 4.83.

Turning to `NC(=O)c1ncn([C@@H]2O[C@H](CO)[C@@H](O)[C@H]2O)n1` [RIBAVIRIN], the pIC50 in the data set on CCRF-CEM [1] was 4.20; in [8] it was 6.00; in data set [2], 4.66; in [10] it was 6.00. Besides, the inhibition entry in the data set with CCRF-CEM [7] and with L1210 [9] was “Dose-dependent effect” in each case.
